Bioassay records: PubChem, several laboratories
Compounds with a hit are over-represented: about 11% of the library has one in this group of screens.
M1 agonist: M1 muscarinic receptor agonists, primary screen, CHO-M1 cells, Fluo-4 calcium, agonist mode. B-score at 10 µM. hit rate 3% among 64,000. AID 626, 2007. Fluo-4 calcium fluorescence; active compounds read high;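 active = fluorescence rise, raw or as B-score row- and column-corrected plate score, outside the 99.7% band of its plate's samples, either direction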
RORA act: activators of orphan receptor RORA, primary screen, cell-based, luminescence. hit rate 1.5% among 65,000. activation, % at 10 µM. AID 560, 2006. CHO-K1 Gal4-RORA LBD luciferase reporter; percent increase over mock-subtracted basal signal;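 active = activation above the mean of all tested compounds plus 3 SD, cut at about 49% in these data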;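 also: 0% = DMSO-treated RORA cells and 100% = added signal equal to DMSO minus mock-transfected cells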
M1 antag: antagonists of rat M1 muscarinic receptor; CHO-M1 cells, Fluo-4 calcium, ACh EC80 antagonist mode; active compounds read low; B-score at 10 µM; hit rate 3.4% among 64,000; AID 628, 2007;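 active = calcium fluorescence response, raw or row-and-column corrected B-score, differing from the plate sample mean either way at a set confidence level, mostly lower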
Target sequence (P08482 whole entry, looked up): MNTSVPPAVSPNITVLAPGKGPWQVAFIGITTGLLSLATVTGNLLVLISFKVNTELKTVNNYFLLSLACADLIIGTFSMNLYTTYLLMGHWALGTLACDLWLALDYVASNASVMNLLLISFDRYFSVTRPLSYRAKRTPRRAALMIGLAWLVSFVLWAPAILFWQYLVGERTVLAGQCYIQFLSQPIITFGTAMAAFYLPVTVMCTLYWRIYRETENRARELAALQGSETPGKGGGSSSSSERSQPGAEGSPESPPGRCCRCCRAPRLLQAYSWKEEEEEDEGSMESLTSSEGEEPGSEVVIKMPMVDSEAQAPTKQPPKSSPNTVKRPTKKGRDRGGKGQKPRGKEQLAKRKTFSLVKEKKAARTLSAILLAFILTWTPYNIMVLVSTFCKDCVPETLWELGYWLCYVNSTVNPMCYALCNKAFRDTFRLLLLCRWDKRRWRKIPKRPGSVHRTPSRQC
mHtt clearance: clearance of mutant huntingtin inclusions, primary screen, imaging, HeLa Exon1htt(103Q)mCFP, confocal imaging; aggregate imaging; zero = plate's median compound well; inhibition, % at 1.5 µM; hit rate 0.42% among 47,000; AID 853, 2007;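 active = inhibition of aggregate fluorescence above about 70%, also judged a hit by eye on the cell image, limit read from the data, passing the limit was not always enough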;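 also: cells exposed to compound for three days before fixation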
D1 mod: D1 CRE-luciferase signal change, two-sided – cell-based, HEK293 D1, dopamine EC30, D1 allosteric modulator project, primary screen. dopamine EC30 potentiation; actives deviate in either direction. B-score at 10 µM. hit rate 5.9% among 58,000. AID 641, 2007;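 active = luminescence count or its row- and column-corrected plate score outside the 99.7% band of the plate's sample wells, on either side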
SF1 activator: activators of human SF-1, primary screen, cell-based, CHO-K1, Gal4-SF-1 LBD, luciferase luminescence | CHO-K1 Gal4-SF-1 LBD luciferase reporter; % increase over DMSO SF-1-specific signal | activation, % at 10 µM | Steroidogenic factor 1 (Homo sapiens), Q13285 | hit rate 1.9% among 65,000;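 active = activation above the mean activation of all tested compounds plus 3 SD, cut at about 50% in these data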
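Material: Transient Gal4-SF-1 LBD reporter, CHO-K1 | Input: 4,000 cells/well | Dosing: One dose, 10 µM compound, 1% DMSO | Incubation: 20 h compound treatment, 37 °C | Detection: SteadyLite luciferase luminescence | Evaluation: Percent activation relative to DMSO median and mock-transfected background | Benchmarks: DMSO-treated SF-1-transfected cells as negative, DMSO-treated mock-transfected cells lacking SF-1 as background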
* marks the source's active call; other numbers are inactive results; ? = inconclusive; nt = not tested or not shown.

SMILES	M1 agonist	RORA act	M1 antag	mHtt clearance	D1 mod	SF1 activator
CCN(CC)C(=O)c1cc(-c2ccc(Br)cc2)on1	0.13	18	0.011	0	0.92	56*
O=C(NCc1ccccc1)NC1CCCCC1	-1.4	38	0.49	nt	-0.6	28
O=C(c1cc(-c2ccc(Cl)c(Cl)c2)on1)N1CCCC1	-0.18	60*	0.67	nt	0.91	46
Cn1c(=O)n(Cc2ccccc2)c(=O)c2c1nc1n2CCCN1Cc1ccccc1	0.44	4	2.9*	-46	0.0053	10
CCC1(COC(NC(=O)c2cccnc2)(C(F)(F)F)C(F)(F)F)COC1	-0.054	2	-0.85	nt	-7*	-1
CC(=O)c1ccc(NC(=O)c2cnn3c(C(F)F)cc(C4CC4)nc23)cc1	nt	nt	nt	-12	nt	nt
Cc1noc(C)c1CSc1nc2ccccc2c(=O)n1-c1ccccc1	-0.78	46	-0.27	-41	5.3*	-12
c1ccc(Nc2nc(N3CCOCC3)nc(N3CCOCC3)n2)cc1	0.23	-11	-0.077	?	2.4	-5
CCN(CC)C(=S)Sc1c(-c2ccccc2)c2cc(Cl)ccc2[nH]c1=O	nt	nt	nt	12	nt	nt
CCn1c(COc2ccc(C)cc2)nnc1SCC(=O)Nc1ccc2c(c1)OCCO2	3.6	-2	-0.029	nt	0.18	-2
COc1ccc(NC(=O)c2ccc3c(c2)OCO3)cc1Cl	1.5	-1	-0.37	23	-1.9	53*
Cc1cccc(NC(=O)c2ccc(S(=O)(=O)N3CCCCC3)cc2)n1	-2.6*	26	-2.4	nt	0.48	4
CCN1CCCC1CNC(=O)c1ccc(CS(=O)(=O)c2ccccc2C)o1 (configuration not stated)	1.4	-6	-0.48	nt	-0.1	-8
O=C1CC(N2CCSCC2)C(=O)N1CCc1ccccc1 (configuration not stated)	0.17	-2	2.5	3	-0.72	6
CCN(CC)c1ccc(C(=O)n2cnc3ccccc32)cc1	-0.37	39	-0.87	nt	0.41	64*
CC(=O)c1cccc(NC(=O)c2nccnc2C(=O)O)c1	-0.077	-1	-0.15	-46	-3.5*	-10
O=C(c1ccccc1)c1cccc(NC(=O)c2ccc(Br)o2)c1	nt	nt	nt	10	nt	nt
CCOCC(=O)Nc1nc2ccc(OC)cc2s1	1.1	33	-0.19	-2	-0.63	51*
COc1cccc(-c2nnc(Nc3nc4c(F)cccc4s3)o2)c1	0.34	28	-0.11	nt	-2.1	51*
COc1cc(CO)cc(Br)c1OCc1cccnc1	nt	23	nt	nt	-3.1*	0
COc1ccc(-n2ncc3c(NCCCn4ccnc4)ncnc32)cc1	0.29	44	0.24	nt	nt	45
Nc1nc(-c2ccccc2)cc(C(F)(F)F)n1	1.2	-13	-0.07	nt	27*	14
Cc1cccc(NC(=O)CN(c2ccc(C(C)C)cc2)S(=O)(=O)c2c(C)nn(C)c2C)n1	nt	nt	nt	0	nt	nt
CC1CCCCN1CCNC(=O)CC1Oc2ccccc2NC1=O (configuration not stated)	1.6	8	-0.68	nt	0.33	2
CCN(CC(=O)NCc1ccccn1)S(=O)(=O)c1ccc(Cl)cc1	0.034	1	0.79	nt	-0.23	7
SMILES	M1 agonist	RORA act	M1 antag	mHtt clearance	D1 mod	SF1 activator
CCc1ccc2oc(-c3cccc(NC(=O)c4cccnc4)c3)nc2c1	2.3	58*	-0.51	-36	-1.3	32
S=C(Nc1ccccn1)c1ccccn1	-0.054	36	0.17	-29	-2.6*	27
Cn1c(=O)oc2cc(S(=O)(=O)NCCC(=O)NCCc3ccccc3)ccc21	-0.37	-14	-0.0046	nt	nt	8
CCOC(=O)C(C(=O)Nc1ccccc1)C1CCCCC1 (configuration not stated)	-0.46	4	-0.26	17	0.098	5
c1csc(-c2nc3ccccc3[nH]2)c1	0	43	-0.036	4	-0.66	94*
COCCNC(=O)C(c1ccccc1C)N(CCOC)C(=O)Cn1nnc2ccccc21 (configuration not stated)	0.25	-27	-1.2	0	0.5	-1
COc1cc(CNc2ccc(N3CCOCC3)c(C(=O)O)c2)ccc1OCC(N)=O	0.54	-10	0.071	nt	0.79	5
CN1CCN(C(=O)C(C(=O)c2ccc(F)cc2)n2ccccc2=O)CC1 (configuration not stated)	nt	nt	nt	-20	nt	nt
COc1ccc(-c2cc(O)cc(O)c2)cc1	-0.9	40	-0.19	nt	-0.99	43
CCOc1cc(C2NC(=O)NC(C)=C2C(=O)OCc2ccccc2)ccc1O (configuration not stated)	0.97	-3	0.036	nt	0.012	-4
CC(C)c1ccc(NC(=O)c2csnn2)cc1	0.83	-29	0.0053	nt	-4.5*	5
O=C1c2cccnc2C(Nc2ccc(S(=O)(=O)N3CCCCC3)cc2)N1Cc1ccccc1 (configuration not stated)	2.5	3	-1.2	nt	-1.4*	8
CCN(CC)c1ccc2c(c1)CCCN2	-1.6	-25	-1.4	nt	-3.4*	-5
CCN(CC)C(=O)CSc1ncnc2c(-c3cccs3)nsc12	0.98	12	0.37	40	1.7	68*
O=C1c2oc3ccc(Cl)cc3c(=O)c2C(c2ccccn2)N1CCCN1CCOCC1 (configuration not stated)	0.59	11	-0.29	nt	0.68	11
CCN(CC)S(=O)(=O)c1cc(Br)c(C)cc1OC	2	-1	-0.057	-87	-1.8	-27
N#Cc1c(N)sc2c1CCN(CCc1ccccc1)C2	nt	nt	nt	-31	nt	nt
CCCCN(CCCC)c1cc(C)nc(-c2ccccc2O)n1	nt	nt	nt	15	nt	nt
Cn1c(=O)n(Cc2ccc(Cl)cc2)c(=O)c2c1nc1n2CCN1Cc1ccco1	-2.3*	14	-1.1	34	0.17	2
CN1C(=O)CC(N2CCN(C(=O)CN3CCCC3)CC2)C1=O (configuration not stated)	nt	-5	nt	nt	-2.7*	6
O=C(CCNc1ccccc1)c1ccc2c(c1)OCO2	-0.064	43	0.2	nt	-0.78	62*
CCCCC1CCC(c2nc(-c3ccccn3)no2)CC1 (configuration not stated)	-1.3	5	-0.024	-95	-1.9	52*
O=C(O)Cn1cc(C(=O)c2ccco2)c2ccccc21	-0.77	-6	1.6	3	0.67	-9
